Compound activity from PubChem.
OX1R antag-1 – antagonists of human orexin 1 receptor (OX1R) | Orexin/Hypocretin receptor type 1 (Homo sapiens), O43613 | OX1R-expressing cells, FRET antagonist read-out | inhibition, % at 6.6 µM | 330,000 compounds, 1.8% hits; in the data active = inhibition mostly above about 38%, no sharp cut-off; inactive = mostly below about 40%
Target sequence (O43613 whole entry, looked up): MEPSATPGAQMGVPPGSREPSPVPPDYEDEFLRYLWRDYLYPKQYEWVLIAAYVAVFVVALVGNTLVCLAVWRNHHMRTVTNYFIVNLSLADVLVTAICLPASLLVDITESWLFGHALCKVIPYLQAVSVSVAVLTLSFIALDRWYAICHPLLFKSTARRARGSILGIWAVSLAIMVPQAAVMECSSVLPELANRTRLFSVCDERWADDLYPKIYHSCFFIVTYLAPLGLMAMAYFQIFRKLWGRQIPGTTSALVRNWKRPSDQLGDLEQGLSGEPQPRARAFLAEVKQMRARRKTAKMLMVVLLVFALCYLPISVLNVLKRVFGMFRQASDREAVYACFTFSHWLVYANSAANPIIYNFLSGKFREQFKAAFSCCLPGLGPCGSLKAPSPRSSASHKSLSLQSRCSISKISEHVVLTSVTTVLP
TAAR1 agonist – human TAAR1 agonists, primary screen, Fluo-8 calcium fluorescence, CHO RD-HGA16 cells; Trace amine-associated receptor 1 (Homo sapiens), Q96RJ0; vehicle wells 0%, saturating PEA agonist 100%; activation, % at 3 µM; 360,000 compounds, 0.99% hits;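 active = activation above the mean activation of all test compounds in the run plus 3 SD, cut at about 38% in these data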
Target sequence (Q96RJ0 whole entry, looked up): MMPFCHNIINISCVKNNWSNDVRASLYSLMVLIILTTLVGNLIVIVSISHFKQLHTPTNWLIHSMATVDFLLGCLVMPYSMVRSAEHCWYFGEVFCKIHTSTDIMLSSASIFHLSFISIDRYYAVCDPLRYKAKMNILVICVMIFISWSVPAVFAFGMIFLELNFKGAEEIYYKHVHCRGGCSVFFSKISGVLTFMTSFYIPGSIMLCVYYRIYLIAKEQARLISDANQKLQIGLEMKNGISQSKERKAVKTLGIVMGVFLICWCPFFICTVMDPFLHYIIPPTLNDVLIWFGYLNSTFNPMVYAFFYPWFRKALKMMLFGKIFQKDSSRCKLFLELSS
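Test system: RD-HGA16 (CHO) cells co-expressing Gα16 and hTAAR1 | Doses: Single dose, 3 µM | Schedule: 17-24 h seeding, 75 min 37 °C dye, 30 min RT | Evaluation: % activation from peak over basal fluorescence ratio, DMSO-to-PEA scaled | Technique: Kinetic Fluo-8 calcium fluorescence | Benchmarks: Low control DMSO, high control PEA (EC100)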
OX1R antag-2 – OX1R (HCRTR1) antagonists, primary screen, fluorescence, CHO/OX1R cells, Fluo-8 calcium, orexin A. Orexin/Hypocretin receptor type 1 (Homo sapiens), O43613. Fluo-8 calcium fluorescence. inhibition, % at 5 µM. 330,000 compounds, 0.43% hits. AID 434989, 2010;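 active = inhibition above its plate's threshold, mean inhibition of all tested compounds on the plate plus 3 SD, cut at about 37% in these data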
CHO parental Ca – ATP-evoked calcium signal inhibitors, parental CHO, primary screen, counter-screen for OX1R antagonist project, cell-based, fluorescence, Fluo-8 calcium dye | parental CHO-K1, ATP-induced calcium, Fluo-8 fluorescence | inhibition, % at 5.6 µM | 330,000 compounds, 0.63% hits;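 active = inhibition above that plate's mean sample inhibition plus 3 SD, cut at about 26% in these data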
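Material: Parental CHO cells | Reagent: ATP | Compound dosing: Single nominal dose of 5.6 µM per compound | Detection: Intracellular calcium via Fluo-8 no-wash fluorescent dye | Read-out: % inhibition of ATP-induced calcium mobilization | Benchmarks: Low control ATP plus DMSO, high control DMSO only | Replicates: Singlicate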
TAAR1 antagonist – human TAAR1 antagonists, primary screen, Fluo-8 calcium fluorescence, CHO RD-HGA16 cells. antagonist. Trace amine-associated receptor 1 (Homo sapiens), Q96RJ0. AID 624466, 2012. 360,000 compounds, 1.5% hits. inhibition, % at 3 µM;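 active = inhibition above a per-plate cutoff, the mean inhibition of test compounds on that plate plus 3 SD, cut at about 49% in these data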
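Material: RD-HGA16 CHO cells with stable hTAAR1 and Gα16; Dosing: single nominal final test compound concentration of 3 µM; Schedule: seeding 17-24 h prior, 75-min 37 °C, 30-min RT dye loading; Detection: kinetic Fluo-8 calcium fluorescence measurement; Measure: % inhibition from peak post-agonist over basal fluorescence ratio; Benchmarks: vehicle and agonist controls.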
Each line names hits and unclear results; the compound was inactive in the other large screens. Rows were chosen to be rich in hits. Some 4% of all compounds tested hit in one or more screens of this group.

O=C(Cc1ccccc1)Nc1ncccn1	none
COc1ccc(/C(O)=C2/C(=O)C(=O)N(CCN(C)C)C2c2ccccn2)cc1OC (stereo not given)	none
COc1ccc(-n2nc(C(C)=O)c(=O)[nH]c2=O)cc1	none
CSCc1ccc(C(=O)OCc2nc3ccccc3s2)o1	none
Cc1cccc(-c2noc(CN(C(=O)C(c3ccccc3)c3ccccc3)C(C)C)n2)c1	OX1R antag-1 43, CHO parental Ca 69
O=C1c2ccccc2C(=O)C1c1nccc2ccccc12	none
COCCCNC(=O)Cc1c(C)c2c(cc(C)c3c(C(C)(C)C)coc32)oc1=O	none
N#C/C(=C/c1ccc(N2CCOCC2)o1)c1ccc(Br)cc1	TAAR1 antagonist 57
O=C(CCCCCN1C(=O)c2cccc3cccc(c23)C1=O)NCCO	OX1R antag-1 51.5
COc1ccc(NC(=O)NN2CCOCC2)cc1OC	TAAR1 antagonist 63.2
CCOC(=O)C1=C(CC)Nc2ccccc2N=C1NC(=O)Nc1ccc(Cl)c(Cl)c1	OX1R antag-1 96, OX1R antag-2 64, CHO parental Ca 64
COc1ccc(CCNC(=O)c2cc(-c3ccncc3)nc3c(Cl)cccc23)cc1OC	none
O=C(NC1(Cc2ccccc2)CCN(Cc2ccc(-c3ccccc3)cc2)C1=O)c1ccccc1 (stereo not given)	TAAR1 antagonist 62
COc1cc(NC(=S)Nc2ncccc2C)cc(OC)c1OC	OX1R antag-1 45
CN(C)S(=O)(=O)c1cccc(N=C2SCCN2Cc2ccccc2)c1	CHO parental Ca 40
CCN(C(=O)COC(=O)c1ccc([N+](=O)[O-])o1)C1CCCCC1	OX1R antag-1 29
COc1ccccc1/C=C1/C(=O)N(c2ccccc2)N=C1C	TAAR1 agonist 37
COCCN(C(=O)Cc1cccs1)C(C(=O)NC1CCCC1)c1cc(OC)c(OC)c(OC)c1 (stereo not given)	none
O=C(N/N=C/c1ccc(OC(=O)c2ccccc2)c([N+](=O)[O-])c1)c1ccc(O)cc1	TAAR1 antagonist 53
O=C(NC1CCOC1=O)OCc1ccccc1 (stereo not given)	none (no result: OX1R antag-1, OX1R antag-2, CHO parental Ca)
N/C(=N\OC(=O)c1cccc(Cn2cc(C(F)(F)F)ccc2=O)c1)c1ccccc1	OX1R antag-2 48, CHO parental Ca 46
COc1ccc(OC)c(CNS(=O)(=O)c2ccccc2Br)c1	none (no result: OX1R antag-1, OX1R antag-2, CHO parental Ca)
O=C(O)c1cc(Cl)ccc1-c1ccc(/C=C/c2cc(C(F)(F)F)[nH]c(=O)n2)o1	TAAR1 agonist 67
CC(C)CN(C(=O)c1cccc(S(=O)(=O)N2CCN(c3ccc(F)cc3)CC2)c1)C1CCS(=O)(=O)C1 (stereo not given)	none
O=C(CSc1ccc(-c2nc3ccccc3[nH]2)cn1)Nc1ccc(S(=O)(=O)N2CCCC2)cc1	TAAR1 antagonist 51
COCCNC(=O)CN1C(=O)NC2(CCCc3cc(OC)ccc32)C1=O (stereo not given)	none
CC1=CC(O)(c2ccccn2)P(=O)(c2ccccc2)C=C1C (stereo not given)	none (no result: OX1R antag-1, OX1R antag-2, CHO parental Ca)
CCN1C(=O)N[C@H]2C[C@H](C(=O)N3CCCC3)[C@H](C)[C@H](c3ccccc3)C[C@H]21	none (no result: OX1R antag-1, OX1R antag-2, CHO parental Ca)
COc1ccc(N(CC(=O)N2CCN(c3ccc(Cl)cc3)CC2)S(=O)(=O)c2c(C)n[nH]c2C)cc1	none
O=C(Nc1nc(-c2ccc(S(=O)(=O)N3CCCC3)cc2)cs1)C1COc2ccccc2O1 (stereo not given)	TAAR1 antagonist 57
COc1ccc(CC(N)c2csc(NC(=O)c3cc(C(C)(C)C)nn3Cc3ccccc3)n2)cc1 (stereo not given)	none (no result: OX1R antag-1, OX1R antag-2, CHO parental Ca)
C[C@H](NC(=O)C1(c2ccccc2)CCN(C(=O)OC(C)(C)C)CC1)C(=O)N[C@@H](C(=O)O)c1ccccc1	none
O=C(OCc1nnc(-c2ccc([N+](=O)[O-])cc2)o1)C1CCN(C(=O)c2ccc(F)cc2)CC1	OX1R antag-1 38
Oc1[nH]c(=S)sc1/C=C1\C(c2ccccc2)=Nc2ccccc21	OX1R antag-1 76
COc1ccc(N(CC(=O)Nc2ccccc2C(=O)N2CCCC2)S(C)(=O)=O)cc1	none
CC(=O)c1cccc(NC(=O)CSC(=O)c2ccccc2)c1	TAAR1 agonist 38
COc1ccc(OC)c(N(CC(=O)NCCSCc2ccco2)S(=O)(=O)c2ccc(OC)c(OC)c2)c1	TAAR1 antagonist 79
CCN(c1ccc(NC(=O)COC(=O)c2ccc([N+](=O)[O-])o2)cc1)C(C)C	none
CC(=O)Nc1ccc2c(COC(=O)CC3Sc4ccccc4NC3=O)cc(=O)oc2c1 (stereo not given)	none
Brc1ccccc1OCCCCn1cnc2ccccc21	OX1R antag-1 35, CHO parental Ca 66
N#CC(C#N)=NNc1ccc([N+](=O)[O-])cc1	OX1R antag-1 72
CCc1cc[n+](-c2nc3ccccc3nc2C(=C=[N-])C#N)cc1	OX1R antag-1 74.0
CN(C)CCN(C(=O)/C=C/c1cccs1)c1nc2ccc(Br)cc2s1	TAAR1 antagonist 56
N#CC1=C(N)NC(SCC(=O)c2ccc(Cl)cc2)=C(C#N)C12CCCC2	OX1R antag-2 53, TAAR1 antagonist 51
CCC1Nc2ncnc(N3CCc4ccccc4C3)c2N(Cc2ccc(Cl)cc2)C1=O (stereo not given)	TAAR1 agonist 40
CCOC(=O)C1=C(N)N2C(=O)C(C)SC2=C(C(=O)OC)C1c1ccccc1OC (stereo not given)	TAAR1 agonist 37
Cc1ccc(C(=O)OCc2cc3ccccc3[nH]c2=O)cc1	TAAR1 agonist 42
O=C1c2cccc3c(N4CCCCC4)ccc(c23)C(=O)N1c1ccc(O)cc1	TAAR1 agonist 58.6
Cc1cccc2cc3c(NC(=O)C(C)(C)C)nn(CC(C)C)c3nc12	none
Cc1ccc(NC2CCCN(C(=O)c3cc(C(C)C)nn3C)C2)cc1C (stereo not given)	none (no result: OX1R antag-1, OX1R antag-2, CHO parental Ca)
CC(=O)c1ccc[n+](CC(=O)NC(C)c2ccccc2)c1 (stereo not given)	none
NS(=O)(=O)c1ccc(NC2=CC(=O)C(=O)c3ccccc32)cc1	OX1R antag-1 60
Cc1ccc(S(=O)(=O)N2CC3(O)CN(C(=O)OC(C)C)N(C(=O)OC(C)C)CC3(OC(=O)NCc3ccccc3)C2)cc1 (stereo not given)	TAAR1 antagonist 60 (no result: OX1R antag-1, OX1R antag-2, CHO parental Ca)
C/C=C(/C)C(=O)OC1c2c(ccc3ccc(=O)oc23)OC(C)(C)C1OC(=O)/C(C)=C\C (stereo not given)	OX1R antag-1 44.2, CHO parental Ca 74.8
COCCN(C(=O)CSc1nnc(-c2ccccc2F)o1)c1c(N)n(CC(C)C)c(=O)[nH]c1=O	none
CN1CCN(S(=O)(=O)c2ccc(C(=O)Nc3ccccc3)cc2)CC1	none
COc1cc2c(cc1OC)CN(C(=O)Nc1ccccc1)CC2	none
CCOc1ccccc1C(=O)Nc1ccccc1C(N)=O	none
CCOC(=O)C1(CCCc2ccccc2)CCN(C2CCN(C(C)=O)CC2)CC1	none
C[n+]1ccc(/C=C/c2ccccc2O)c2ccccc21	OX1R antag-1 72
COc1ccc(OCCSc2nc3ccccc3n2CC(=O)O)cc1	none
